Experimental data from PubChem BioAssay AID624466 (The Scripps Research Institute Molecular Screening Center, 2012).
In all, about 360,000 compounds went through this assay and about 5,400 (1.5%) were called active. The sample holds actives, similar compounds and a random draw of the others, so the mix is not that of the screen.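 How the source made its calls: active means inhibition above a per-plate cutoff, the mean inhibition of test compounds on that plate plus 3 SD (cut at about 49% in these data); inactive means the rest.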

Biological target: Trace amine-associated receptor 1 (Homo sapiens) (UniProt Q96RJ0)
Sequence (Q96RJ0 whole entry, looked up): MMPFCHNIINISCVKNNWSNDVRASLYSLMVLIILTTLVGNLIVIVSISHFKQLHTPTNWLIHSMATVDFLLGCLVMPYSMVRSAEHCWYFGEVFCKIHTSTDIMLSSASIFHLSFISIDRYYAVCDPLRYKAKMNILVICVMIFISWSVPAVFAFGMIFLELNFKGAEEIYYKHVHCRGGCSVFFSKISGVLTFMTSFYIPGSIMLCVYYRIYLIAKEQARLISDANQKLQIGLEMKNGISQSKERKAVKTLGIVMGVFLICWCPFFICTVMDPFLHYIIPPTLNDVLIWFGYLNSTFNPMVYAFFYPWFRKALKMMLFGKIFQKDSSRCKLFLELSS
Assay: blockers of beta-PEA-driven TAAR1 calcium signal – Fluo-8 calcium fluorescence, CHO RD-HGA16 cells, primary screen (AID 624466);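 further: 0% = DMSO plus EC80 beta-PEA response and 100% = DMSO alone without agonist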
Details: CHO RD-HGA16 TAAR1, Fluo-8 calcium fluorescence, antagonist; at 3 µM; stronger effect = higher value
Procedure, shortened: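 System: RD-HGA16 CHO cells with stable hTAAR1 and Gα16 | Probe or stimulus: EC80 β-phenethylamine stimulus | Dosing: 3 µM, single point | Times: Dye loading 75 min at 37 °C, then 30 min room temperature | Measured by: Fluo-8 calcium-sensitive fluorescence | Read-out basis: % inhibition of agonist calcium response | Replicates: n of 1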

**Q.** For `Nc1nonc1-n1nnc(C(=O)N/N=C/c2cc(Br)ccc2O)c1CSC1=NCCS1`, which inhibition is on record?
**A.** 18.1% (inactive)

**Q.** How did the inhibition turn out when `O=C(NCCN1CCOCC1)c1ccccc1N1C(=O)[C@@H]2Cc3c([nH]c4ccccc34)C(c3cccc(Cl)c3)N2C1=O` (some centres not stated) was run?
**A.** 68.8% (active)

**Q.** Which inhibition does the source give for `COc1ccccc1N1CCN(C(=O)Cn2nnc(-c3cccs3)n2)CC1` here?
**A.** 2.09% (inactive)

**Q.** With `Cc1cc2nc(-c3ccc(F)cc3)c(Cc3ccsc3)n2c(C)c1Br` as the molecule, how does the inhibition read?
**A.** -3.77% (inactive)

**Q.** With `O=S1(=O)c2ccc(Br)cc2-n2nncc2CN1Cc1cccc(Cl)c1` as the molecule, how does the inhibition read?
**A.** 3.33% (inactive)

**Q.** For `COC(=O)Cc1nnn2c1[C@H](C)[C@H](c1ccccc1Br)OCC2`, which inhibition is on record?
**A.** 73.5% (active)

**Q.** How did the inhibition turn out when `Cc1ccc(S(=O)(=O)N2CCCC2C(=O)NCc2ccco2)cc1` (configuration not stated) was run?
**A.** -5.82% (inactive)

**Q.** With `Cc1onc(-c2ccccc2Cl)c1C(=O)OCc1nnc(-c2ccccc2)o1` as the molecule, how does the inhibition read?
**A.** 14.8% (inactive)

**Q.** With `CCCCn1c(SCC(=O)N2CCCC2=O)nc2cc(S(N)(=O)=O)ccc21` as the molecule, how does the inhibition read?
**A.** -16.1% (inactive)

**Q.** For `O=C(N/N=C/c1ccc(Cl)c(Cl)c1)c1ccc2nc[nH]c2c1`, which inhibition is on record?
**A.** 63.3% (active)

**Q.** With `CCOc1ccc2[nH]c(=O)c(CN(CCCO)S(=O)(=O)c3ccc(F)cc3)cc2c1` as the molecule, how does the inhibition read?
**A.** 28.9% (inactive)

**Q.** For `O=C(NCc1ccc(F)cc1F)[C@@H]1CCCN1C(=O)[C@@H]1CCCN1C(=O)c1cccc(Cl)c1`, which inhibition is on record?
**A.** -26.2% (inactive)

**Q.** With `O=C1Nc2ccccc2-n2nnnc2C1N1CCN(c2cccc(C(F)(F)F)n2)CC1` (configuration not stated) as the molecule, how does the inhibition read?
**A.** 7.81% (inactive)

**Q.** For `CCOc1cccc(OCCCOc2cccc3cccnc23)c1`, which inhibition is on record?
**A.** -11% (inactive)

**Q.** How did the inhibition turn out when `COc1ccc(NC(=O)C(c2ccncc2)n2c(=O)c(-c3cc4ccccc4[nH]3)nc3ccccc32)cc1` (configuration not stated) was run?
**A.** -5.75% (inactive)

**Q.** `CC(C)(C)SCCNC(=O)c1cccc([N+](=O)[O-])c1` was tested. Which inhibition did it give?
**A.** -20.6% (inactive)

**Q.** How did the inhibition turn out when `Cc1cccc(C)c1NC(=O)N1CC=C(n2c(=O)[nH]c3ccccc32)CC1` was run?
**A.** 17.3% (inactive)

**Q.** For `COC(=O)C1=C(C)N(Cc2ccccc2C(F)(F)F)C(=NCc2ccc(C(F)(F)F)cc2)NC1c1ccc(F)cc1` (configuration not stated), which inhibition is on record?
**A.** -31.9% (inactive)

**Q.** `O=C(O)CC/C(=C\c1cc2c(cc1Br)OCO2)c1nc2ccccc2s1` was tested. Which inhibition did it give?
**A.** -13.4% (inactive)

**Q.** How did the inhibition turn out when `Cc1nnsc1S(=O)(=O)Cc1ccccc1Cl` was run?
**A.** -3.1% (inactive)

**Q.** How did the inhibition turn out when `C[C@H](CO)N1C[C@H](C)[C@@H](CN(C)C(=O)Nc2ccccc2F)OCc2cn(nn2)CCCC1=O` was run?
**A.** 6.99% (inactive)

**Q.** For `CC(C)Nc1nnc(SC(C)C(=O)N(C)C2CCCCC2)s1` (configuration not stated), which inhibition is on record?
**A.** -5.6% (inactive)

**Q.** For `CC(=O)Nc1cccc(NC(=O)c2ccc3c(c2)CCN3S(C)(=O)=O)c1`, which inhibition is on record?
**A.** 50% (active)

**Q.** Which inhibition does the source give for `Nc1c(NCCc2ccccc2)c2ccccc2oc1=O` here?
**A.** 66.7% (active)

**Q.** With `c1ccc2c(CCN3CCNC[C@H]3Cc3cccc4ccccc34)cccc2c1` as the molecule, how does the inhibition read?
**A.** 23.8% (inactive)

**Q.** For `Cc1cc(Nc2ccc(Br)cc2F)n2ncnc2n1`, which inhibition is on record?
**A.** -22.8% (inactive)

**Q.** With `COc1ccc(-c2ccc(CCC(=O)O)n2-c2ccc(O)cc2)cc1` as the molecule, how does the inhibition read?
**A.** -5.35% (inactive)
